# Assay results reported in ChEMBL document CHEMBL2331243, “Discovery and mechanism study of SIRT1 activators that promote the deacetylation of fluorophore-labeled substrate” (J Med Chem, 2013).
# Changes are numbered by the printed parent chain. The source made the active and inactive calls. No cut-off for these calls is given here.
# Assays:
# [1] = biological target: T1, NAD-dependent protein deacetylase sirtuin-2 (Homo sapiens, UniProt Q8IXJ6); assay: Activation of at N-terminal GST-tagged SIRT2 (34 to 356 amino acid residues) (unknown origin) expressed in Escherichia coli BL21(DE3) using ac-RHKKac-AMC as substrate after 45 mins by fluorometric analysis
# T1 sequence (Q8IXJ6 whole entry): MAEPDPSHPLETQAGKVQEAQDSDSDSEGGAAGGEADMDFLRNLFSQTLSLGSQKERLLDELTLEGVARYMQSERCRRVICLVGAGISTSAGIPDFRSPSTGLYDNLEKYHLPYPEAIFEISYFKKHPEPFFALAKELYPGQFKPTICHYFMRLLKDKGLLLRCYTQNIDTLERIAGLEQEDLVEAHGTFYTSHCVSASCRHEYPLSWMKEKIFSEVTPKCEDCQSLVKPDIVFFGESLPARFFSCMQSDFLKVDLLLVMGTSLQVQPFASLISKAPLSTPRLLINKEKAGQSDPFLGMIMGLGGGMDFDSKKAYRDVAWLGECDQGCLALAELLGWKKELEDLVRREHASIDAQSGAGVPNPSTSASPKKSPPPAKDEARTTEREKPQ
# How it was run: (§1)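 Fluorescent deacetylation assay in 25 mM Tris, 137 mM NaCl, 2.7 mM KCl, 1 mM MgCl₂, pH 8.0, with 750 μM NAD⁺ and 31.25 μM ac-RHKK_ac-AMC. Enzyme was 3.6 μM SIRT3 or 4.2 μM GST-SIRT2, set to match SIRT1 activity. Trypsin released AMC from the deacetylated peptide, read at ex 340 / em 490 nm. Compounds were added from DMSO (DMSO as blank): single point at 50 μM, or 3-fold DMSO dilution series. EC1.5 (concentration giving 50% activity increase) and maximum activation were fitted to a dose–response function.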
# [2] = biological target: T2, NAD-dependent protein deacetylase sirtuin-2 (Homo sapiens) (UniProt Q8IXJ6); assay: Activation of at N-terminal GST-tagged SIRT2 (34 to 356 amino acid residues) (unknown origin) expressed in Escherichia coli BL21(DE3) using ac-RHKKac-AMC as substrate at 50 uM after 45 mins by fluorometric analysis relative to control; how it was run: as §1
# T2 sequence (whole entry): T1 sequence (Q8IXJ6 whole entry)
# [3] = biological target: T3, NAD-dependent protein deacetylase sirtuin-1 (Homo sapiens) (UniProt Q96EB6); assay: Activation of N-terminal His6-tagged SIRT1 (156 to 664 amino acid residues) (unknown origin) expressed in Escherichia coli BL21(DE3) using ac-RHKKac-AMC as substrate at 50 uM after 45 mins by fluorimetric analysis relative to control
# T3 sequence (whole entry): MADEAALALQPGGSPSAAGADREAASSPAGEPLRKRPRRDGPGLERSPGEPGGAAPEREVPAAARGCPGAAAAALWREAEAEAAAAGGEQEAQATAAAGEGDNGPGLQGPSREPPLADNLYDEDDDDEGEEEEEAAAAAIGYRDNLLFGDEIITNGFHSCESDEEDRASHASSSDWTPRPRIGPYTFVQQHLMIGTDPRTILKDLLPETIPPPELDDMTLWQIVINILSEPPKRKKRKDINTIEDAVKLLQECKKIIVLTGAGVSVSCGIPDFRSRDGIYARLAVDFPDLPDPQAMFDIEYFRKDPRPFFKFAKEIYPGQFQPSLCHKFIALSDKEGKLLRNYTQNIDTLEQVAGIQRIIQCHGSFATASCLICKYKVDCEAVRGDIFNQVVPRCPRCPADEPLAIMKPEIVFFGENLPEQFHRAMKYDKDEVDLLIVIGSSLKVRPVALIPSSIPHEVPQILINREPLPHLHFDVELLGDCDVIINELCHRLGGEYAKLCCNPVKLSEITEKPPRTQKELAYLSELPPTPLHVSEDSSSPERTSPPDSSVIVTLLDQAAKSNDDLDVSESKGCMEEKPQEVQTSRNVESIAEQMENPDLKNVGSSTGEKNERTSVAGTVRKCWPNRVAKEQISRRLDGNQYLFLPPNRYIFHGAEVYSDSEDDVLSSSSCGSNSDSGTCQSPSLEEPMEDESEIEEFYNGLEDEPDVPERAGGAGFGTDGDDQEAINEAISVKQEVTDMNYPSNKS
# How it was run: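 Fluorogenic deacetylation screen: 1 μM SIRT1 with 750 μM NAD⁺ and 31.25 μM ac-RHKK_ac-AMC in Tris buffer (25 mM Tris, 137 mM NaCl, 2.7 mM KCl, 1 mM MgCl₂, pH 8.0). Compounds at 50 μM from DMSO stocks; DMSO alone as blank. Trypsin then releases AMC from deacetylated peptide; fluorescence read at 340/490 nm.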
# [4] = biological target: T4, NAD-dependent protein deacetylase sirtuin-3, mitochondrial (Homo sapiens, UniProt Q9NTG7); assay: Activation of N-terminal His6-tagged SIRT3 (118 to 399 amino acid residues) (unknown origin) expressed in Escherichia coli BL21(DE3) using ac-RHKKac-AMC as substrate after 45 mins by fluorometric analysis; how it was run: as §1
# T4 sequence (Q9NTG7 whole entry): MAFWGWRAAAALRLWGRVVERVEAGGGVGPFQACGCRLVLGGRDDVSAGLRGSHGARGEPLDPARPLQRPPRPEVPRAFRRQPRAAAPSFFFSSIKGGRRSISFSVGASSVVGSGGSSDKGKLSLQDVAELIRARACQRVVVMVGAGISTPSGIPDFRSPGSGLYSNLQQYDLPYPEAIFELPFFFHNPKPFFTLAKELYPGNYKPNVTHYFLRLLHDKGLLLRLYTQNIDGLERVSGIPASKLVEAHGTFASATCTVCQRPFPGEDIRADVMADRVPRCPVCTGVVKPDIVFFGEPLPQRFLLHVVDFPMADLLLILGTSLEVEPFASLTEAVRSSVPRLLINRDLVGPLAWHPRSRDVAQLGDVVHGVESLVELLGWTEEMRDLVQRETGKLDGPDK
# [5] = biological target: T5, NAD-dependent protein deacetylase sirtuin-3, mitochondrial (Homo sapiens) (UniProt Q9NTG7); assay: Activation of N-terminal His6-tagged SIRT3 (118 to 399 amino acid residues) (unknown origin) expressed in Escherichia coli BL21(DE3) using ac-RHKKac-AMC as substrate at 50 uM after 45 mins by fluorometric analysis relative to control; how it was run: as §1
# T5 sequence (whole entry): T4 sequence (Q9NTG7 whole entry)
# [6] = biological target: T6, NAD-dependent protein deacetylase sirtuin-1 (Homo sapiens, UniProt Q96EB6); assay: Activation of N-terminal His6-tagged SIRT1 (156 to 664 amino acid residues) (unknown origin) expressed in Escherichia coli BL21(DE3) using ac-RHKKac-AMC as substrate after 45 mins by fluorometric analysis
# T6 sequence (Q96EB6 whole entry): T3 sequence (whole entry)
# [7] = biological target: T3, NAD-dependent protein deacetylase sirtuin-1 (Homo sapiens); assay: Activation of SIRT1 in human MCF7 cells assessed as reduction in doxorubicin-induced acetyl-p53 level at <100 uM after 6 hrs by Western blotting analysis; type: cell-based
# How it was run: (§2)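 MCF-7 cells were seeded at 1 × 10⁵ in DMEM with 10% fetal calf serum and grown 24 h at 37 °C, 5% CO₂. They then got gradient compound concentrations with 0.1 μM trichostatin and 5 μM doxorubicin for 6 h, then lysis. 50 μg protein was run on a 9% gel and blotted with polyclonal anti-acetyl-p53 (Lys382) at 4 °C overnight, with HRP anti-rabbit detection.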
# [8] = system: T7, NAD-dependent protein deacetylase sirtuin-1 (Homo sapiens), Q96EB6 [R446A]; assay: Activation of SIRT1 R446A mutant (unknown origin) at 50 uM relative to control
# T7 sequence (whole entry): T3 sequence (whole entry) with R446A
# How it was run: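 SIRT1 R446A mutant made by site-directed mutagenesis, expressed in E. coli and purified on Ni-NTA. Fluorescent deacetylation assay used 1 μM enzyme, 750 μM NAD⁺, 31.25 μM ac-RHKK_ac-AMC and 50 μM compound versus DMSO, in Tris buffer pH 8.0. Trypsin released AMC from deacetylated peptide, read at ex 340/em 490 nm.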
# [9] = biological target: T3, NAD-dependent protein deacetylase sirtuin-1 (Homo sapiens); assay: Activation of SIRT1 in human MCF7 cells assessed as reduction in doxorubicin-induced acetyl-p53 level at >100 uM after 6 hrs by Western blotting analysis; type: cell-based; how it was run: as §2
# [10] = biological target: T3, NAD-dependent protein deacetylase sirtuin-1 (Homo sapiens); assay: Activation of N-terminal His6-tagged SIRT1 (156 to 664 amino acid residues) (unknown origin) expressed in Escherichia coli BL21(DE3) using ac-RHKKac-NH2 as substrate after 45 mins by HPLC analysis
EC50 [1],max activation [2],max activation [3],EC50 [4],max activation [5],EC50 [6],Activity [7],max activation [8],Activity [9],Activity [10],Structure (SMILES)
11.6 µM,257%,194%,28.6 µM,199%,1.8 µM,–,–,–,–,O=C(N/N=C/c1cc(Br)c(O)c(Br)c1O)c1ccc2cc(-c3ccccc3)ccc2c1
–,–,802%,–,–,–,inactive,239%,Active,inactive,Oc1ccc(/C=C/c2cc(O)cc(O)c2)cc1
